Tests used:
[1] = Metabolic stability in rat liver microsomes assessed as parent compound remaining at 1 uM after 30 mins in presence of NADPH by LC/MS/MS analysis; assay type: ADME, Microsome; details: read-out: Stability
Procedure, shortened: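 Compound at 1 μM final with 0.5 mg/mL microsomal protein in 100 mM phosphate buffer pH 7.4 at 37 °C, started by adding an NADPH-regenerating system. Reactions were quenched with cold acetonitrile at 0 and 30 min and spun down. Supernatant was analysed by LC-MS/MS. The 0-min sample, quenched before NADPH addition, was set as 100%, and percent parent remaining came from peak areas.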

[2] = molecular target: Calcium/calmodulin-dependent protein kinase type 1 (Homo sapiens) (UniProt Q14012); test: Binding affinity to wild-type human full length CAMK1 (M1 to L370 residues) expressed in bacterial expression system assessed as residual binding level at 1 uM by Kinomescan method relative to control
Calcium/calmodulin-dependent protein kinase type 1 (Homo sapiens), sequence (Q14012 whole entry, looked up, the tested form may be a part, canonical isoform): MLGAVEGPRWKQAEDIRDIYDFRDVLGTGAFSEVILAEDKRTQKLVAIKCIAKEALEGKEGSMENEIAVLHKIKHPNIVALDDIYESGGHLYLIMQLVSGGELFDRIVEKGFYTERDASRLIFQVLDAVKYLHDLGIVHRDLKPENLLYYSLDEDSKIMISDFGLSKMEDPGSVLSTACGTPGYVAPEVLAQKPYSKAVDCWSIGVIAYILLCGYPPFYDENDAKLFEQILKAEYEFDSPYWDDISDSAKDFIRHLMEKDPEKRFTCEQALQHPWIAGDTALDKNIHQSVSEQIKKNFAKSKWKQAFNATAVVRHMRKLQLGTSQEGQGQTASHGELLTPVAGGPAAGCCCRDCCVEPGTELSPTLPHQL

[3] = molecular target: Casein kinase I isoform gamma-2 (Homo sapiens) (UniProt P78368); test: Binding affinity to wild-type human full length CSNK1G2 (M1 to K415 residues) expressed in bacterial expression system assessed as residual binding level at 1 uM by Kinomescan method relative to control
Casein kinase I isoform gamma-2 (Homo sapiens), sequence (P78368 whole entry, looked up, the tested form may be a part, canonical isoform): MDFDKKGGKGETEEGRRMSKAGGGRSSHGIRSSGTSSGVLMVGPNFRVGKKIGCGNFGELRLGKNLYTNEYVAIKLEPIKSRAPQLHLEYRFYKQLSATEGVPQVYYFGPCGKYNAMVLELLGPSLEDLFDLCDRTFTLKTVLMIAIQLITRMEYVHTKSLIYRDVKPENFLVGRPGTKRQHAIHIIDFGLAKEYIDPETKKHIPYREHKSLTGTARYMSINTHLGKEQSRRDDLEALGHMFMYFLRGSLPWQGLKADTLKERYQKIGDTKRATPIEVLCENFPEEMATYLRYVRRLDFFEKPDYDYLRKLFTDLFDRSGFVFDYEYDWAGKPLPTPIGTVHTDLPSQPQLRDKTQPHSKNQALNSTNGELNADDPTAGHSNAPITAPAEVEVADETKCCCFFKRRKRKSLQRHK

[4] = molecular target: Megakaryocyte-associated tyrosine-protein kinase (Homo sapiens) (UniProt P42679); test: Binding affinity to wild-type human full length CTK (M43 to P508 residues) expressed in mammalian expression system assessed as residual binding level at 1 uM by Kinomescan method relative to control
[5] = molecular target: Dual specificity tyrosine-phosphorylation-regulated kinase 2 (Homo sapiens) (UniProt Q92630); test: Binding affinity to wild-type human full length DYRK2 (M1 to S528 residues) expressed in mammalian expression system assessed as residual binding level at 1 uM by Kinomescan method relative to control
Dual specificity tyrosine-phosphorylation-regulated kinase 2 (Homo sapiens), sequence (Q92630 whole entry, the tested form may be a part): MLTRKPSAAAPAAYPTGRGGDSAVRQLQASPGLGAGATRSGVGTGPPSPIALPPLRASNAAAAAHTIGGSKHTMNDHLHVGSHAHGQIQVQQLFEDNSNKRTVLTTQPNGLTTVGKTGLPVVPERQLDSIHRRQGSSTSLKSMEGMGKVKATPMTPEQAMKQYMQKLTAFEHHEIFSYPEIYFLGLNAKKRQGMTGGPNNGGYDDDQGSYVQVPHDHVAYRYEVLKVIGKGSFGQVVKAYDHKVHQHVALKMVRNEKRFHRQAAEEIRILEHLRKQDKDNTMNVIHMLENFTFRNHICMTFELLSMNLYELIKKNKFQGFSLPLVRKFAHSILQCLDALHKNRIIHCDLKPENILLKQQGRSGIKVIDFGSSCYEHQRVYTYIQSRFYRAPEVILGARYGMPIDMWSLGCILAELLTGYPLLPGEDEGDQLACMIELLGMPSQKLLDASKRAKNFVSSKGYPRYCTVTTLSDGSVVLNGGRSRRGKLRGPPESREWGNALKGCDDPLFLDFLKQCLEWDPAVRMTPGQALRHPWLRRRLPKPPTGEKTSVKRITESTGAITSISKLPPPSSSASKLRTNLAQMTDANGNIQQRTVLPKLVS

[6] = system: Epidermal growth factor receptor (Homo sapiens), P00533 [T790M]; test: Binding affinity to human partial length EGFR T790M mutant (R669 to G1022 residues) expressed in mammalian expression system assessed as residual binding level at 1 uM by Kinomescan method relative to control
Procedure, shortened: (§1)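 Kinome-wide selectivity panel run by the KINOMEscan method, with the test compound at a single concentration of 1 μM. Wild-type and mutant kinases were profiled in the same screen.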

[7] = molecular target: Mitogen-activated protein kinase 3 (Homo sapiens) (UniProt P27361); test: Binding affinity to wild-type human full length ERK1 (M1 to P379 residues) expressed in bacterial expression system assessed as residual binding level at 1 uM by Kinomescan method relative to control
Mitogen-activated protein kinase 3 (Homo sapiens), sequence (P27361 whole entry, the tested form may be a part): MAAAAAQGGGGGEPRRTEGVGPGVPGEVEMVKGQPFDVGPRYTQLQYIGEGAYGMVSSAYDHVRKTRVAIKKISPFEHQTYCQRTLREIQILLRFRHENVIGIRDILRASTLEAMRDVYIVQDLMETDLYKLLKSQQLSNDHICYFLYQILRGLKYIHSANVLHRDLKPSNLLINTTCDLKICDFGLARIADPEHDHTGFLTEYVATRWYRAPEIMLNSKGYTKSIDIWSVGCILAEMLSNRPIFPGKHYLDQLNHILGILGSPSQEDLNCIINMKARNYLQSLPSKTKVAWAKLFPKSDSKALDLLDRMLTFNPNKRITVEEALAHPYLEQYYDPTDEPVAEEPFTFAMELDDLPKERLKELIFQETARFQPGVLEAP
Procedure, shortened: (§2)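 Single-point kinome-wide KINOMEscan binding panel, test compound at 1 μM, run by the provider's standard protocol.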

[8] = molecular target: Mitogen-activated protein kinase kinase kinase kinase 1 (Homo sapiens) (UniProt Q92918); test: Binding affinity to wild-type human full length HPK1 (M1 to R799 residues) expressed in bacterial expression system assessed as residual binding level at 1 uM by Kinomescan method relative to control
Mitogen-activated protein kinase kinase kinase kinase 1 (Homo sapiens), sequence (Q92918 whole entry, looked up, the tested form may be a part): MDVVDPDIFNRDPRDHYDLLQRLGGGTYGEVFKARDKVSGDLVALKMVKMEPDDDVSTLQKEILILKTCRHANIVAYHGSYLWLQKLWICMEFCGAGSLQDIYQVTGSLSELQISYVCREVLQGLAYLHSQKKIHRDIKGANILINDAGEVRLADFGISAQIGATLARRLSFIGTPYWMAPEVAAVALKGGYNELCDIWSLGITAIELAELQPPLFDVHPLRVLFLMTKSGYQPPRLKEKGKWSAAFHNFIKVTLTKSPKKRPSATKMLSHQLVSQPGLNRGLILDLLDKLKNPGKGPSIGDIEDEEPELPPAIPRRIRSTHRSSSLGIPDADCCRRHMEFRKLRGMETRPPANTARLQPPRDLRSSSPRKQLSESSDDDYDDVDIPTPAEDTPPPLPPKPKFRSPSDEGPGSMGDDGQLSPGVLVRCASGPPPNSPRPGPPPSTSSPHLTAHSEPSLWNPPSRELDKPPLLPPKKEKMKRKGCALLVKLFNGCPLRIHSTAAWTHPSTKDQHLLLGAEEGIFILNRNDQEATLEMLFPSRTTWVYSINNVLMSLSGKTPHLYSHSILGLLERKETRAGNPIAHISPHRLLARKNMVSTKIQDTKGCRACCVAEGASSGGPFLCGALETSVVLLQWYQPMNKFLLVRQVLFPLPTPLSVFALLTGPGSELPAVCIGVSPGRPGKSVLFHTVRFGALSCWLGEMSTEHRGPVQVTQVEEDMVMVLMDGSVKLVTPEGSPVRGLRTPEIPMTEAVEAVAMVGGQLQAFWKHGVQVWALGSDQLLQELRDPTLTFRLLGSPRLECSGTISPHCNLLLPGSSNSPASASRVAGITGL

[9] = molecular target: Inhibitor of nuclear factor kappa-B kinase subunit epsilon (Homo sapiens) (UniProt Q14164); test: Binding affinity to wild-type human full length IKK-epsilon (M1 to V716 residues) expressed in mammalian expression system assessed as residual binding level at 1 uM by Kinomescan method relative to control; procedure, shortened: as §2
Inhibitor of nuclear factor kappa-B kinase subunit epsilon (Homo sapiens), sequence (Q14164 whole entry, the tested form may be a part): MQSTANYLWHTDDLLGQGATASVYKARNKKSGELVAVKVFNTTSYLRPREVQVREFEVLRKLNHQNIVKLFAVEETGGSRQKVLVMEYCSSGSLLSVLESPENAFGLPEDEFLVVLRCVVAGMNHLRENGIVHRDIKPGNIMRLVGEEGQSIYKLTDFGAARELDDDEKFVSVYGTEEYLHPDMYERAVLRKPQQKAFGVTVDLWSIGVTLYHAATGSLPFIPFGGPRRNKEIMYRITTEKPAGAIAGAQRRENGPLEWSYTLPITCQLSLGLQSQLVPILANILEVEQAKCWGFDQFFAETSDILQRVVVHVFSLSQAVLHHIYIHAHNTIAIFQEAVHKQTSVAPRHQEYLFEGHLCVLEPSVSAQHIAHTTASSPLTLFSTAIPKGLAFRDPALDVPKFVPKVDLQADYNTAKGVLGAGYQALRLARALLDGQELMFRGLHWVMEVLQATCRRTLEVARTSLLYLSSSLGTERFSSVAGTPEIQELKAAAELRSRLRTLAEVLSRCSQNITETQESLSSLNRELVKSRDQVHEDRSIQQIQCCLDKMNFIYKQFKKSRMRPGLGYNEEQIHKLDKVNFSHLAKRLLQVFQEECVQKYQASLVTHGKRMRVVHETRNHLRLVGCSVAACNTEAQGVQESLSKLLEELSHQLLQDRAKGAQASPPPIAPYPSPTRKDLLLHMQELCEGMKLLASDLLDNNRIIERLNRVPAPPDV

[10] = molecular target: Tyrosine-protein kinase ITK/TSK (Homo sapiens) (UniProt Q08881); test: Binding affinity to wild-type human partial length ITK (R335 to L620 residues) expressed in bacterial expression system assessed as residual binding level at 1 uM by Kinomescan method relative to control
[11] = molecular target: Mitogen-activated protein kinase 9 (Homo sapiens) (UniProt P45984); test: Binding affinity to wild-type human full length JNK2 (M1 to Q382 residues) expressed in mammalian expression system assessed as residual binding level at 1 uM by Kinomescan method relative to control; procedure, shortened: as §2
[12] = system: Mast/stem cell growth factor receptor Kit (Homo sapiens), P10721 [V559D,T670I]; test: Binding affinity to human partial length KIT V559D/T670I double mutant (Y545 to D952 residues) expressed in bacterial expression system assessed as residual binding level at 1 uM by Kinomescan method relative to control; procedure, shortened: as §1
[13] = system: Mast/stem cell growth factor receptor Kit (Homo sapiens), P10721 [UNDEFINED MUTATION]; test: Binding affinity to human partial length KIT V559D/V654 double mutant (Y545 to D952 residues) expressed in bacterial expression system assessed as residual binding level at 1 uM by Kinomescan method relative to control; procedure, shortened: as §1
[14] = molecular target: Macrophage-stimulating protein receptor (Homo sapiens) (UniProt Q04912); test: Binding affinity to wild-type human partial length MST1R (I1057 to L1363 residues) expressed in bacterial expression system assessed as residual binding level at 1 uM by Kinomescan method relative to control
[15] = molecular target: Serine/threonine-protein kinase NIM1 (Homo sapiens) (UniProt Q8IY84); test: Binding affinity to wild-type human partial length NIM1 (Q44 to N355 residues) expressed in mammalian expression system assessed as residual binding level at 1 uM by Kinomescan method relative to control
Serine/threonine-protein kinase NIM1 (Homo sapiens), sequence (Q8IY84 whole entry, the tested form may be a part): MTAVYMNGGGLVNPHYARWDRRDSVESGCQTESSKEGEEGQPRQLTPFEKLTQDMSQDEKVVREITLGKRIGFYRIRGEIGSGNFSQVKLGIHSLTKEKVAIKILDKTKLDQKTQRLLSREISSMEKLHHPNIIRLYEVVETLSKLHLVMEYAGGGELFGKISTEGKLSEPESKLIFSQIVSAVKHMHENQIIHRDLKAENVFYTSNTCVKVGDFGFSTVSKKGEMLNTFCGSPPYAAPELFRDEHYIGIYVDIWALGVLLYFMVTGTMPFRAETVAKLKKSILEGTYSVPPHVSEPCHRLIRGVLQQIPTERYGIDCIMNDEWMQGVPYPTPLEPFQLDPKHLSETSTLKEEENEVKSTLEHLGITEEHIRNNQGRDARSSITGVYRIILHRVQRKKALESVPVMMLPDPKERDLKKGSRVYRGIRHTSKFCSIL

[16] = molecular target: Platelet-derived growth factor receptor beta (Homo sapiens) (UniProt P09619); test: Binding affinity to wild-type human partial length PDGFRB (V582 to Y1009 residues) expressed in bacterial expression system assessed as residual binding level at 1 uM by Kinomescan method relative to control
Platelet-derived growth factor receptor beta (Homo sapiens), sequence (P09619 whole entry, the tested form may be a part): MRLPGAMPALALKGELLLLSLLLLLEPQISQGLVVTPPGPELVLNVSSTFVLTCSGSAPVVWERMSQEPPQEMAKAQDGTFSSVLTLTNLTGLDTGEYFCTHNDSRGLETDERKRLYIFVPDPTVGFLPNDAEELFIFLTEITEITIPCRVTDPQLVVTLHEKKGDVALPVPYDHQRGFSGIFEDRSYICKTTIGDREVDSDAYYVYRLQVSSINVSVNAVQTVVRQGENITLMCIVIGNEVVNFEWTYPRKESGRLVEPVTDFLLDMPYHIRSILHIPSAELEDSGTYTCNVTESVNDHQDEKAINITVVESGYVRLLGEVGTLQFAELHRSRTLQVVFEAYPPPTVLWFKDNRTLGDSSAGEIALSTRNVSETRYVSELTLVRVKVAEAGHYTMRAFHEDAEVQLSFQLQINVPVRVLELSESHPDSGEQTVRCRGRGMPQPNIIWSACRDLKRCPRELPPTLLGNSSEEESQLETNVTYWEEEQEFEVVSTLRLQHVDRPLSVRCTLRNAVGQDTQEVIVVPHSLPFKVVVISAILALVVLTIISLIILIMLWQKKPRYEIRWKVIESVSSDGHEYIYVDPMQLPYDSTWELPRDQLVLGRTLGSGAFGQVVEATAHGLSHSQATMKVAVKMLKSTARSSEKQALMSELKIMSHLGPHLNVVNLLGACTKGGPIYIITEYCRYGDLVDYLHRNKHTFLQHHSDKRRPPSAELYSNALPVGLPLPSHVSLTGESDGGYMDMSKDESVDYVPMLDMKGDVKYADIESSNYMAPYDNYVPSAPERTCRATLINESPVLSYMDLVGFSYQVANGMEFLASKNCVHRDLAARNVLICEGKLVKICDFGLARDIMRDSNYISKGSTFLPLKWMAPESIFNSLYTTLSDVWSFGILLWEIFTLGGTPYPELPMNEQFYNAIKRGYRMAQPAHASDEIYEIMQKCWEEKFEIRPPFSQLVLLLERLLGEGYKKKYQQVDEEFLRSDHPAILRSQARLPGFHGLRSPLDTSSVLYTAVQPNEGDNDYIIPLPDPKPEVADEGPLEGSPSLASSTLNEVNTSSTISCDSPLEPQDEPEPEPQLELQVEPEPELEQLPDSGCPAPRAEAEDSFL

[17] = molecular target: Serine/threonine-protein kinase PLK1 (Homo sapiens) (UniProt P53350); test: Binding affinity to wild-type human partial length PLK1 (A33 to F325 residues) expressed in mammalian expression system assessed as residual binding level at 1 uM by Kinomescan method relative to control
[18] = molecular target: Serine/threonine-protein kinase Sgk2 (Homo sapiens) (UniProt Q9HBY8); test: Binding affinity to wild-type human partial length SGK2 (L54 to C427 residues) expressed in mammalian expression system assessed as residual binding level at 1 uM by Kinomescan method relative to control
[19] = molecular target: Serine/threonine-protein kinase SIK1 (Homo sapiens) (UniProt P57059); test: Binding affinity to wild-type human partial length SIK (M1 to Y304 residues) expressed in bacterial expression system assessed as residual binding level at 1 uM by Kinomescan method relative to control
[20] = molecular target: Serine/threonine-protein kinase SIK2 (Homo sapiens) (UniProt Q9H0K1); test: Binding affinity to wild-type human full length SIK2 (M1 to N926 residues) expressed in bacterial expression system assessed as residual binding level at 1 uM by Kinomescan method relative to control; procedure, shortened: as §2
[21] = molecular target: STE20/SPS1-related proline-alanine-rich protein kinase (Homo sapiens) (UniProt Q9UEW8); test: Binding affinity to wild-type human partial length STK39 (P43 to I357 residues) expressed in mammalian expression system assessed as residual binding level at 1 uM by Kinomescan method relative to control
[22] = molecular target: Serine/threonine-protein kinase TAO3 (Homo sapiens) (UniProt Q9H2K8); test: Binding affinity to wild-type human partial length TAOK3 (M1 to T316 residues) expressed in mammalian expression system assessed as residual binding level at 1 uM by Kinomescan method relative to control

With `C=CC(=O)Nc1cc(Nc2ncc(Cl)c(Nc3ccccc3S(=O)(=O)C(C)C)n2)c(OC)cc1N(C)CCN(C)C` the remaining at 0.5 h, 1 µM [1] was 11%, the Activity [2] was 40% and the Activity [3] was 74%. The Activity [4] was 98%, the Activity [5] was 100% and the Activity [6] was 0%. The Activity [7] was 77%, the Activity [8] was 15% and the Activity [9] was 21%. For the same compound, the Activity [10] was 0.1%, the Activity [11] was 68% and the Activity [12] was 60%. For the same compound, the Activity [13] was 57%, the Activity [14] was 100% and the Activity [15] was 100%. For the same compound, the Activity [16] was 43%, the Activity [17] was 83% and the Activity [18] was 95%. For the same compound, the Activity [19] was 67%, the Activity [20] was 38% and the Activity [21] was 20%. The Activity [22] was 0.15%.
